From ChEMBL document CHEMBL2434922, “Microwave assisted synthesis of dihydrobenzo[4,5]imidazo[1,2-a]pyrimidin-4-ones; synthesis, in vitro antimicrobial and anticancer activities of novel coumarin substituted dihydrobenzo[4,5]imidazo[1,2-a]pyrimidin-4-ones” (2013)
Values after ≈ are worked out from the molar mass of the structure shown.

Tests used:
Type in all cases: functional
[1] = Cytotoxicity against mouse Daltons ascitic lymphoma cells assessed as dead cells at 100 ug/ml after 3 hrs by trypan blue exclusion assay relative to control
Summary of the method: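 DAL cells (0.2 mL, 10⁶ cells/mL) mixed with ice-cold PBS pH 7.4 and compound (100 µg/mL), held at 37 °C under 5% CO₂ for 3 h. Aliquot then stained with 0.4% trypan blue in normal saline for 5–15 min at room temperature. Live and dead cells counted in a Neubauer chamber; % dead = dead/(dead+live) × 100.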

Penicillium chrysogenum = test: Antifungal activity against Penicillium chrysogenum assessed as growth inhibition after 48 to 72 hrs by broth microdilution method
Fusarium oxysporum = test: Antifungal activity against Fusarium oxysporum assessed as growth inhibition after 48 to 72 hrs by broth microdilution method
Aspergillus flavus = test: Antifungal activity against Aspergillus flavus assessed as growth inhibition after 48 to 72 hrs by broth microdilution method
Aspergillus fumigatus = test: Antifungal activity against Aspergillus fumigatus assessed as growth inhibition after 48 to 72 hrs by broth microdilution method
Aspergillus niger = test: Antifungal activity against Aspergillus niger assessed as growth inhibition after 48 to 72 hrs by broth microdilution method
Candida albicans = test: Antifungal activity against Candida albicans assessed as growth inhibition after 48 to 72 hrs by broth microdilution method
Pseudomonas aeruginosa = test: Antibacterial activity against Pseudomonas aeruginosa assessed as growth inhibition after 18 hrs by broth microdilution method
Klebsiella pneumoniae = test: Antibacterial activity against Klebsiella pneumoniae assessed as growth inhibition after 18 hrs by broth microdilution method
Escherichia coli = test: Antibacterial activity against Escherichia coli assessed as growth inhibition after 18 hrs by broth microdilution method
Streptococcus mutans = test: Antibacterial activity against Streptococcus mutans assessed as growth inhibition after 18 hrs by broth microdilution method
Enterococcus faecalis = test: Antibacterial activity against Enterococcus faecalis assessed as growth inhibition after 18 hrs by broth microdilution method
Staphylococcus aureus = test: Antibacterial activity against Staphylococcus aureus assessed as growth inhibition after 18 hrs by broth microdilution method

SMILES | mortality at 100 µg/mL [1] [%] | MIC (Penicillium chrysogenum) [µg/mL] | MIC (Fusarium oxysporum) [µg/mL] | MIC (Aspergillus flavus) [µg/mL] | MIC (Aspergillus fumigatus) [µg/mL] | MIC (Aspergillus niger) [µg/mL] | MIC (Candida albicans) [µg/mL] | MIC (Pseudomonas aeruginosa) [µg/mL] | MIC (Klebsiella pneumoniae) [µg/mL] | MIC (Escherichia coli) [µg/mL] | MIC (Streptococcus mutans) [µg/mL] | MIC (Enterococcus faecalis) [µg/mL] | MIC (Staphylococcus aureus) [µg/mL]
COc1ccc2oc(=O)cc(Cn3c4ccccc4n4c(=O)cc(C(C)C)nc34)c2c1 | 62 | 0.8 (≈ 1.93 µM) | 0.2 (≈ 0.481 µM) | 0.8 (≈ 1.93 µM) | 0.8 (≈ 1.93 µM) | 50 (≈ 120 µM) | 25 (≈ 60.2 µM) | > 100 | 100 (≈ 241 µM) | 100 (≈ 241 µM) | 3.16 (≈ 7.61 µM) | 0.4 (≈ 0.963 µM) | 100 (≈ 241 µM)
O=C(O)c1cn(C2CC2)c2cc(N3CCNCC3)c(F)cc2c1=O [CIPROFLOXACIN] | – | – | – | – | – | – | – | – | 1 (≈ 3.02 µM) | – | 2 (≈ 6.04 µM) | 2 (≈ 6.04 µM) | 2 (≈ 6.04 µM)
COc1ccc2oc(=O)cc(Cn3c4ccccc4n4c(=O)cc(C(F)(F)F)nc34)c2c1 | 58 | 0.4 (≈ 0.906 µM) | 0.2 (≈ 0.453 µM) | 3.12 (≈ 7.07 µM) | 6.25 (≈ 14.2 µM) | 25 (≈ 56.6 µM) | 50 (≈ 113 µM) | > 100 | 100 (≈ 227 µM) | 100 (≈ 227 µM) | 12.5 (≈ 28.3 µM) | 0.4 (≈ 0.906 µM) | 100 (≈ 227 µM)
Cc1cc(C)c2oc(=O)cc(Cn3c4ccccc4n4c(=O)cc(C(F)(F)F)nc34)c2c1 | 78 | 0.2 (≈ 0.455 µM) | 0.2 (≈ 0.455 µM) | 3.12 (≈ 7.1 µM) | 1.6 (≈ 3.64 µM) | 3.12 (≈ 7.1 µM) | 50 (≈ 114 µM) | 100 (≈ 228 µM) | 100 (≈ 228 µM) | 100 (≈ 228 µM) | 0.2 (≈ 0.455 µM) | 0.4 (≈ 0.91 µM) | 100 (≈ 228 µM)
CC(C)c1cc(=O)n2c3ccccc3n(Cc3cc(=O)oc4ccc(Cl)cc34)c2n1 | 88 | 0.4 (≈ 0.953 µM) | 0.2 (≈ 0.476 µM) | 1.6 (≈ 3.81 µM) | 0.8 (≈ 1.91 µM) | 12.5 (≈ 29.8 µM) | 50 (≈ 119 µM) | 100 (≈ 238 µM) | 100 (≈ 238 µM) | 100 (≈ 238 µM) | 12.5 (≈ 29.8 µM) | 0.4 (≈ 0.953 µM) | 100 (≈ 238 µM)
CC(C)c1cc(O)n2c(n1)nc1ccccc12 | 57 | 0.2 (≈ 0.88 µM) | 0.4 (≈ 1.76 µM) | 1.6 (≈ 7.04 µM) | 1.6 (≈ 7.04 µM) | 25 (≈ 110 µM) | 3.12 (≈ 13.7 µM) | 12.5 (≈ 55 µM) | 100 (≈ 440 µM) | 12.5 (≈ 55 µM) | 25 (≈ 110 µM) | 0.2 (≈ 0.88 µM) | 100 (≈ 440 µM)
O=c1cc(C(F)(F)F)nc2[nH]c3ccccc3n12 | 80 | 0.4 (≈ 1.58 µM) | 0.2 (≈ 0.79 µM) | 0.8 (≈ 3.16 µM) | 0.8 (≈ 3.16 µM) | 6.25 (≈ 24.7 µM) | 1.6 (≈ 6.32 µM) | 100 (≈ 395 µM) | 100 (≈ 395 µM) | 100 (≈ 395 µM) | 50 (≈ 197 µM) | 0.2 (≈ 0.79 µM) | 100 (≈ 395 µM)
O=c1[nH]cc(F)c(=O)[nH]1 [FLUOROURACIL] | 88 | – | – | – | – | – | – | – | – | – | – | – | –
COc1ccc(-c2cc(=O)n3c(n2)[nH]c2ccccc23)cc1 | 64 | 0.4 (≈ 1.37 µM) | 0.2 (≈ 0.687 µM) | 0.8 (≈ 2.75 µM) | 1.6 (≈ 5.49 µM) | 25 (≈ 85.8 µM) | 6.25 (≈ 21.5 µM) | 100 (≈ 343 µM) | 100 (≈ 343 µM) | 100 (≈ 343 µM) | 100 (≈ 343 µM) | 0.2 (≈ 0.687 µM) | 100 (≈ 343 µM)
